Data from ChEMBL document CHEMBL1152552, “Death receptor 5 promoter-enhancing compounds isolated from Catimbium speciosum and their enhancement effect on TRAIL-induced apoptosis” (Bioorg Med Chem, 2009).
The source made the active and inactive calls. The rule behind the calls is not given here.

Assays:
[1] = biological target: Tumor necrosis factor receptor superfamily member 10B (Homo sapiens) (UniProt O14763); test: Induction of DR5 receptor promotor activity in human DLD1 cells co-transfected with Sac1 at 43.9 uM after 24 hrs by luciferase assay; assay type: cell-based; details: DLD-1
[2] = biological target: Tumor necrosis factor receptor superfamily member 10B (Homo sapiens) (UniProt O14763); test: Induction of DR5 receptor promotor activity in human DLD1 cells co-transfected with Sac1 at 39 uM after 24 hrs by luciferase assay; assay type: cell-based; details: DLD-1
DLD-1 [3] = test: Induction of apoptosis in TRAIL-resistant human DLD1 cells assessed as accumulation in sub-G1 phase at 9.3 uM after 24 hrs using annexin-V-FITC/propidium iodide staining by flow cytometry in presence of TRAIL; assay type: functional
DLD-1 [4] = test: Induction of apoptosis in TRAIL-resistant human DLD1 cells assessed as late apoptotic cells at 18.5 uM after 24 hrs using annexin-V-FITC/propidium iodide staining by flow cytometry in presence of TRAIL; assay type: functional
DLD-1 [5] = test: Decrease in Bcl-xL mRNA expression in human DLD1 cells co-transfected with Sac1 cells at 9.3 uM after 24 hrs by RT-PCR analysis; assay type: functional, cell-based
DLD-1 [6] = test: Increase in CHOP mRNA expression in human DLD1 cells co-transfected with Sac1 cells; assay type: functional, cell-based
AGS [7] = test: Induction of apoptosis in TRAIL-resistant human AGS cells assessed as early apoptotic cells at 18.5 uM after 24 hrs using annexin-V-FITC/propidium iodide staining by flow cytometry in presence of TRAIL; assay type: functional
DLD-1 [8] = test: Decrease in Bcl-xL mRNA expression in human DLD1 cells co-transfected with Sac1 cells at 18.5 uM after 24 hrs by RT-PCR analysis; assay type: functional, cell-based
DLD-1 [9] = test: Induction of DR5 gene expression in human DLD1 cells co-transfected with Sac1 cells at 18.5 uM after 24 hrs by RT-PCR analysis
DLD-1 [10] = test: Induction of DR5 protein expression in human DLD1 cells co-transfected with Sac1 cells after 24 hrs by Western blot analysis; assay type: functional, cell-based
Outline: (§1)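 Lysates of DLD1/TR cells treated 24 h (procaspase-8 after combined TRAIL exposure). Equal protein resolved by SDS-PAGE: 15% for Bcl-xL, 12.5% for DR5, 10% for caspase-8. Transferred to PVDF and probed 1 h at room temperature with primary antibody, then HRP secondary 1 h. Chemiluminescent detection with β-actin as loading control.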

AGS [11] = test: Induction of apoptosis in TRAIL-resistant human AGS cells assessed as late apoptotic cells at 18.5 uM after 24 hrs using annexin-V-FITC/propidium iodide staining by flow cytometry in presence of TRAIL; assay type: functional
DLD-1 [12] = test: Induction of apoptosis in TRAIL-resistant human DLD1 cells assessed as accumulation in sub-G1 phase after 24 hrs using annexin-V-FITC/propidium iodide staining by flow cytometry; assay type: functional
[13] = biological target: Tumor necrosis factor receptor superfamily member 10B (Homo sapiens) (UniProt O14763); test: Induction of DR5 receptor promotor activity in human DLD1 cells co-transfected with Sac1 cells at 18.5 uM after 24 hrs by luciferase assay; assay type: cell-based
AGS [14] = test: Induction of apoptosis in TRAIL-resistant human AGS cells assessed as early apoptotic cells at 9.3 uM after 24 hrs using annexin-V-FITC/propidium iodide staining by flow cytometry in presence of TRAIL; assay type: functional
DLD-1 [15] = test: Induction of apoptosis in TRAIL-resistant human DLD1 cells assessed as accumulation in sub-G1 phase at 18.5 uM after 24 hrs using annexin-V-FITC/propidium iodide staining by flow cytometry in presence of TRAIL/caspase 9 inhibitor; assay type: functional, cell-based
Outline: (§2)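 DLD1/TR cells incubated 24 h with 18.5 uM test agent and 100 ng/mL TRAIL, plus either caspase-8 inhibitor z-IETD-fmk at 25 uM or caspase-9 inhibitor z-LEHD-fmk at 20 uM. Ethanol-fixed, PI/RNase stained, sub-G1 fraction read by flow cytometry (at least 20,000 events). Run in triplicate.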

DLD-1 [16] = test: Cytotoxicity against human DLD1 cells co-transfected with Sac1 after 24 hrs; assay type: functional, cell-based; details: DLD-1, 24 h
AGS [17] = test: Induction of apoptosis in TRAIL-resistant human AGS cells assessed as late apoptotic cells at 9.3 uM after 24 hrs using annexin-V-FITC/propidium iodide staining by flow cytometry in presence of TRAIL; assay type: functional
DLD-1 [18] = test: Induction of apoptosis in TRAIL-resistant human DLD1 cells assessed as accumulation in sub-G1 phase at 18.5 uM after 24 hrs using annexin-V-FITC/propidium iodide staining by flow cytometry in presence of TRAIL/z-IETD-fmk caspase 8 inhibitor; assay type: functional, cell-based; outline: as §2
DLD-1 [19] = test: Induction of apoptosis in TRAIL-resistant human DLD1 cells assessed as early apoptotic cells at 9.3 uM after 24 hrs using annexin-V-FITC/propidium iodide staining by flow cytometry in presence of TRAIL; assay type: functional
DLD-1 [20] = test: Activation of caspase 3 in TRAIL-resistant human DLD1 cells co-transfected with Sac1 cells by luminescent assay in presence of TRAIL; assay type: functional, cell-based
Outline: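 Cells exposed 24 h to 4.6, 9.3 or 18.5 uM test agent and/or 100 ng/mL TRAIL, harvested and lysed. Lysate incubated with luminogenic z-DEVD-aminoluciferin substrate (Caspase-Glo 3/7) for 1 h at room temperature; luminescence read on a luminometer.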

DLD-1 [21] = test: Induction of apoptosis in TRAIL-resistant human DLD1 cells assessed as late apoptotic cells at 9.3 uM after 24 hrs using annexin-V-FITC/propidium iodide staining by flow cytometry in presence of TRAIL; assay type: functional
DLD-1 [22] = test: Induction of apoptosis in TRAIL-resistant human DLD1 cells assessed as accumulation in sub-G1 phase at 18.5 uM after 24 hrs using annexin-V-FITC/propidium iodide staining by flow cytometry in presence of TRAIL/human recombinant DR4/Fc chimera protein; assay type: functional, cell-based
Outline: (§3)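 DLD1/TR cells incubated 24 h with 18.5 uM test agent and 100 ng/mL TRAIL, plus 2.5 ug/mL human recombinant DR5/Fc or DR4/Fc chimera. Ethanol-fixed, PI/RNase stained, sub-G1 fraction read by flow cytometry (at least 20,000 events). Run in triplicate.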

DLD-1 [23] = test: Induction of DR5 gene expression in human DLD1 cells co-transfected with Sac1 cells at 9.3 uM after 24 hrs by RT-PCR analysis; assay type: functional
DLD-1 [24] = test: Induction of DR4 gene expression in human DLD1 cells co-transfected with Sac1 cells after 24 hrs by RT-PCR analysis; assay type: functional, cell-based
DLD-1 [25] = test: Induction of apoptosis in TRAIL-resistant human DLD1 cells assessed as accumulation in sub-G1 phase at 18.5 uM after 24 hrs using annexin-V-FITC/propidium iodide staining by flow cytometry in presence of TRAIL/human recombinant DR5/Fc chimera protein; assay type: functional, cell-based; outline: as §3
DLD-1 [26] = test: Decrease in procaspase 8 in TRAIL-resistant human DLD1 cells co-transfected with Sac1 cells at 18.5 uM by Western blot analysis in presence of TRAIL; assay type: functional, cell-based; outline: as §1
DLD-1 [27] = test: Induction of apoptosis in TRAIL-resistant human DLD1 cells assessed as accumulation in sub-G1 phase at 18.5 uM after 24 hrs using annexin-V-FITC/propidium iodide staining by flow cytometry in presence of TRAIL; assay type: functional
DLD-1 [28] = test: Induction of apoptosis in TRAIL-resistant human DLD1 cells assessed as early apoptotic cells at 18.5 uM after 24 hrs using annexin-V-FITC/propidium iodide staining by flow cytometry in presence of TRAIL; assay type: functional
DLD-1 [29] = test: Decrease in Bcl-xL protein expression in human DLD1 cells co-transfected with Sac1 cells after 24 hrs by Western blot analysis; assay type: functional, cell-based; outline: as §1

Chain of Tumor necrosis factor receptor superfamily member 10B (Homo sapiens) (O14763 whole entry): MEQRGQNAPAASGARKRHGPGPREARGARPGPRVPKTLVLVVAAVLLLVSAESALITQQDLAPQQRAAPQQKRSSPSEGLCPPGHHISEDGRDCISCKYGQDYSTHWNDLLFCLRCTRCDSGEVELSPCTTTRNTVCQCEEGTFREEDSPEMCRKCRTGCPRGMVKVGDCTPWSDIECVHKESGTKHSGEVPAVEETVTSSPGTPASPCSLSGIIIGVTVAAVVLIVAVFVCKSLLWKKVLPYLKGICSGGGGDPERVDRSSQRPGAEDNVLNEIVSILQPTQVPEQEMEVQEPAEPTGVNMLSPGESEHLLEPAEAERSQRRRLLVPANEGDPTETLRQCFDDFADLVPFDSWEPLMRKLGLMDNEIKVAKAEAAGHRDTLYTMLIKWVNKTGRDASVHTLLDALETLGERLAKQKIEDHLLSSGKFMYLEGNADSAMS

Compound: COc1cc(/C=C/c2ccccc2)oc(=O)c1
- fold change (FC) [1]: 2.5

Compound: O=C1C[C@@H](c2ccccc2)Oc2cc(O)cc(O)c21
- fold change (FC) [2]: 2.5

Compound: COc1cc(O)cc(O)c1C(=O)/C=C/c1ccccc1 [CARDAMOMIN]
- Activity (DLD-1 [3]): 41.9%
- Activity (DLD-1 [4]): 20.5%
- Activity (DLD-1 [5]): Active
- Activity (DLD-1 [6]): Dose-dependent effect
- Activity (AGS [7]): 30.2%
- Activity (DLD-1 [8]): Active
- fold change (FC) (DLD-1 [9]): 4.1
- Activity (DLD-1 [10]): Dose-dependent effect
- Activity (AGS [11]): 5%
- Activity (DLD-1 [12]): 15.5%
- fold change (FC) [13]: 4.1
- Activity (AGS [14]): 15%
- Activity (DLD-1 [15]): inactive
- IC50 (DLD-1 [16]): 41.8 µM
- Activity (AGS [17]): 3%
- Activity (DLD-1 [18]): inactive
- Activity (DLD-1 [19]): 14.1%
- Activity (DLD-1 [20]): Dose-dependent effect
- Activity (DLD-1 [21]): 14.3%
- Activity (DLD-1 [22]): inactive
- fold change (FC) (DLD-1 [23]): 2
- Activity (DLD-1 [24]): Dose-dependent effect
- Activity (DLD-1 [25]): Active
- Activity (DLD-1 [26]): Active
- Activity (DLD-1 [27]): 55.8%
- Activity (DLD-1 [28]): 26.7%
- Activity (DLD-1 [29]): Dose-dependent effect
